Compound activity as filed in PubChem.
Shown are actives, neighbours in structure and some others; about 2.4% of the full set was active somewhere.
NR2E3 ag-1: agonists of human NR2E3 nuclear receptor; Q9Y5X4; CHO-S Gal4-NCOR/VP16-NR2E3 two-hybrid, luciferase; inhibition of corepressor binding, % at 3.98 µM; 0.35% of 360,000 active;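 active means inhibition above the mean of all tested compounds plus 3 SD, cut at about 70% in these data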;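 further: 0% = DMSO with NR2E3 transfected cells and 100% = cells lacking NR2E3 construct; higher means lower luciferase signal from less NR2E3 corepressor binding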
Target sequence (Q9Y5X4 whole entry, looked up, the tested form may be a part): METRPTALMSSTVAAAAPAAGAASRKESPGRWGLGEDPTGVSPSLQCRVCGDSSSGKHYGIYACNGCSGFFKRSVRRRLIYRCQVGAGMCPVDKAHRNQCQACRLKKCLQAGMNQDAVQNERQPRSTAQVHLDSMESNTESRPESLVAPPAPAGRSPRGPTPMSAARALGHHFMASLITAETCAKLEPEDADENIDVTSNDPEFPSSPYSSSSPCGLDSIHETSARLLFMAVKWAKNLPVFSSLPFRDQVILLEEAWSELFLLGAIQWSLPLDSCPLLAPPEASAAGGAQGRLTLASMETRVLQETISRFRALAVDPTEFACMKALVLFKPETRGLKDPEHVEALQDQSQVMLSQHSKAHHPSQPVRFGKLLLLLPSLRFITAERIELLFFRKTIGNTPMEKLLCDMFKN
MPTP inh: inhibitors of mitochondrial permeability transition pore; isolated mouse mitochondria, Ca2+ swelling absorbance, 30 min; inhibition, % at 10 µM; 1.4% of 360,000 active;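 active means inhibition of 50% or more, scaled per plate between neutral and stimulator controls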;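 further: 0% = DMSO wells given calcium and 100% = 1 mM EGTA wells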
697 NFkB inh: lowers PMA/ionomycin-induced NF-kB signal in 697 B cells. 697 B-cell NF-kB luciferase reporter, 16 h. inhibition, % at 4 µM. 0.33% of 330,000 active. AID 435022; in the data active means inhibition above about 35%
aDG glyco up: increases alpha dystroglycan glycosylation; 0.22% of 360,000 active; Pro5-aDG cells, alpha-DG glycosylation AlphaScreen (IIH6); 0% Pro5, 100% B10-LARGE cell signal; activation, % at 10 µM; AID 624168;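 active means activation of at least 8% versus controls, or a plate z-score of at least 8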;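 further: Pro5 are CHO cells carrying HIG-tagged alpha-DG that lacks glycosylation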
Jurkat NFkB inh: inhibitors of the PMA/ionomycin-induced NF-kB reporter in Jurkat cells; PMA/ionomycin-induced NF-kB luciferase reporter, luminescence; inhibition, % at 4 µM; 0.53% of 330,000 active; in the data active means inhibition above about 50%
NR2E3 ag-2: NR2E3 (human) agonism. Q9Y5X4. GST-NR2E3/biotin-RetCOR TR-FRET, 1536-well. inhibition of corepressor binding, % at 4.78 µM. 0.12% of 320,000 active. AID 2300;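 active means percent inhibition above the cutoff of mean plus 3 SD of all tested compounds, set per screening campaign, cut at about 20% in these data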;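 further: 0% = DMSO wells and 100% = biotin wells as full block of FRET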
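system = GST-tagged NR2E3 plus biotinylated RetCOR corepressor | input = 1.35 nM GST-NR2E3 | also added = 7 nM biotin-RetCOR | schedule = 5 h incubation at 4 °C | measured by = TR-FRET with europium anti-GST and streptavidin-D2, 340 nm excitation | read-out = percent loss of FRET ratio relative to control wells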
NR2E3 ag confirm: confirmation of human NR2E3 agonists. AID 624378. 51% of 2,300 active. inhibition, % at 3.98 µM. shares compounds with NR2E3 ag-1. CHO-S mammalian two-hybrid NR2E3-NCOR, luciferase luminescence;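 active means average inhibition above a cutoff equal to the mean inhibition of all tested compounds plus one SD, cut at about 70% in these data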;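 further: 0% = DMSO in NR2E3 cells and 100% = DMSO in cells lacking NR2E3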
VP16 counter: GAL4-VP16 reporter inhibition in NR2E3 agonist counterscreen | shares compounds with NR2E3 ag-1 | CHO-S GAL4-VP16 luciferase reporter, luminescence | inhibition, % at 3.98 µM | 29% of 2,300 active | AID 624379;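 active means mean inhibition above a cutoff equal to the average over all tested compounds plus one standard deviation, cut at about 70% in these data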;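 further: luciferase from a UAS reporter driven by GAL4-VP16 transactivation; 0% = DMSO with VP16-transfected cells and 100% = DMSO with cells lacking VP16; higher means less reporter light so more repression of VP16 activity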
The depositor's hits bear a star; · = no result given.

SMILES | NR2E3 ag-1 | MPTP inh | 697 NFkB inh | aDG glyco up | Jurkat NFkB inh | NR2E3 ag-2 | NR2E3 ag confirm | VP16 counter
CC(=O)c1cccc(N2Cc3ccccc3C2=NC(=O)CCl)c1 | -7 | -2 | 13 | 0 | -16 | 2 | · | ·
Cc1occc1C(=O)N1CCN(S(=O)(=O)c2ccccc2)CC1 | 8 | -1 | -21 | 0 | -1 | -2 | · | ·
COc1ccc(S(=O)(=O)N2CCCCC2)cc1NC(=S)Nc1cccc(Cl)c1C | 80* | 10 | 5 | 0 | 10 | -1 | 89* | -22
NS(=O)(=O)c1ccc(CCNc2nn3c(-c4cccc(OC(F)(F)F)c4)cnc3s2)cc1 | 94* | 3 | · | 1 | · | · | 90* | 53
COc1ccc(S(=O)(=O)Nc2ccc(-c3ccc4nnc(C)n4n3)cc2)c(OC)c1 | 8 | 1 | 32 | 0 | 2 | 4 | · | ·
CN(c1ccc(OC(=O)c2ccc(-n3cncn3)c([N+](=O)[O-])c2)cc1)S(=O)(=O)c1ccccc1 | 6 | -2 | 1 | 0 | -2 | 2 | · | ·
O=C(Nc1cccc(Cl)c1)c1ccc(OC(=S)N2CCOCC2)cc1 | -87 | 0 | -84 | 1 | -82 | 0 | · | ·
CCc1cc2c(-c3ccccc3)cc(=O)oc2cc1OCC(=O)NCC1CCC(C(=O)O)CC1 (stereo unspecified) | -23 | -1 | 18 | 0 | 12 | -1 | · | ·
OC[C@@H]1CN(Cc2ccc(-c3ccccc3)cc2)C[C@H](n2cnc3c(Nc4ccccc4)ncnc32)O1 | 50 | 2 | · | 2 | · | · | 76* | 51
NS(=O)(=O)c1cccc(C(=O)NC2CCSc3ccccc32)c1 (stereo unspecified) | -3 | 1 | -4 | 0 | 2 | 4 | · | ·
Nc1cc(S(=O)(=O)Nc2ccccc2Cl)ccc1N1CCCCC1 | 70* | 45 | -21 | 2 | 3 | · | 83* | 61
N#Cc1cc2c(nc1SCC(=O)Nc1sc3c(c1C#N)CCC3)CCCCC2 | -22 | 5 | -31 | 0 | -23 | 3 | · | ·
CC(=O)Nc1ccc(S(=O)(=O)Nc2ccc3c(c2)CCC3)cc1 | 51 | 0 | -30 | 0 | -16 | 4 | 22 | 29
COc1ccc([C@H]2CN(Cc3ccccc3)C(=O)[C@@H]2CC(=O)Nc2ccccc2)cc1 | -20 | 0 | · | 0 | · | · | · | ·
CCc1cc2c(=O)n(CCC(C)C)c(=S)[nH]c2s1 | -1 | 5 | 0 | 0 | -15 | 7 | · | ·
CN(C)S(=O)(=O)Oc1cccc(C(=O)Nc2cccc(Cl)c2)c1 | -17 | 16 | -59 | 5 | -83 | 1 | · | ·
Cc1ccc(S(=O)(=O)N2CCN(C(=O)c3ccc(Br)o3)CC2)c(C)c1 | -23 | 1 | -5 | 0 | 11 | -2 | · | ·
COc1ccc(CN2C(=O)C(CC(=O)NCCc3ccccn3)CC(C(=O)N3CCOCC3)=C2C)cc1 (stereo unspecified) | -24 | 2 | · | 0 | · | · | · | ·
CCCc1ccc(-c2ccc(/C=C/C(=O)O)cc2)nc1 | 75* | -2 | · | 0 | · | -1 | 85* | 61
O=[N+]([O-])c1cc(CN2CCN(c3ccccc3)CC2)c(O)c2ncccc12 | 83* | 2 | -6 | 1 | 9 | -1 | 74* | 20
CCOC(=O)c1cnc(-n2nc(C)cc2C)nc1NC(C)c1ccccc1 (stereo unspecified) | 98* | 21 | -1 | 5 | 12 | -5 | 14 | 5
CC(C)C(NC(=O)c1cccc(S(=O)(=O)N2CCOCC2)c1)C(=O)NCc1ccc(Cl)cc1 (stereo unspecified) | -16 | -1 | 14 | 0 | 2 | 0 | · | ·
O=C(NCCCN1CCN(CCCNC(=O)c2cc([N+](=O)[O-])ccc2Cl)CC1)c1cc([N+](=O)[O-])ccc1Cl | -15 | 14 | 19 | 0 | 5 | 0 | · | ·
CC(=O)N1c2ccc(S(=O)(=O)N3CCC(C(=O)N4CCN(c5cc(Cl)ccc5C)CC4)CC3)cc2CC1C (stereo unspecified) | 87* | 0 | -40 | 2 | 3 | 3 | 90* | 78*
Cc1cc(/C=C2\SC(=S)NC2=O)cc(C)c1O | -60 | 1 | -25 | 0 | -7 | -1 | · | ·
SMILES | NR2E3 ag-1 | MPTP inh | 697 NFkB inh | aDG glyco up | Jurkat NFkB inh | NR2E3 ag-2 | NR2E3 ag confirm | VP16 counter
CC(=O)N1CCCc2cc(S(=O)(=O)N3CCCC(C(=O)N4CCN(c5ccccc5)CC4)C3)ccc21 (stereo unspecified) | 26 | 0 | -23 | 2 | 17 | 0 | · | ·
CCCn1c(SC(C)C(=O)NC2CCCC(C)C2C)n[nH]c1=O (stereo unspecified) | 33 | 0 | · | 0 | · | · | · | ·
CCc1nnc(NC(=O)c2ccc(S(=O)(=O)N(CC(C)C)CC(C)C)cc2)o1 | 103* | -39 | -85 | 1 | 5 | -1 | 99* | 39
CCOC(=O)c1ccc(S(=O)(=O)N2CCN(CC(=O)NC(=O)NC3CCCCC3)CC2)cc1 | 17 | 3 | -7 | 0 | 3 | 1 | · | ·
COc1ccc(/C(C)=N/NC(=O)CNC(=O)c2ccco2)cc1 | 3 | -1 | 10 | 0 | 9 | 1 | · | ·
COc1ccc(S(=O)(=O)Nc2cccc3c2O[C@H](CN(C)S(=O)(=O)c2cn(C)cn2)[C@@H](C)CN([C@H](C)CO)C3=O)cc1 | -41 | 0 | 4 | 0 | -13 | · | · | ·
O=[N+]([O-])c1ccc(O)c(Nc2ncnc3ccccc23)c1 | 19 | 6 | 5 | 0 | -4 | 2 | · | ·
CCc1c(C)nc(Nc2nc(C)c3cc(OC)ccc3n2)[nH]c1=O | -7 | 0 | -6 | 4 | -39 | -2 | · | ·
Cc1cc(C(=O)OCc2nnc(-c3ccccc3)o2)c(C)n1-c1ccccc1 | 68 | 6 | -2 | 4 | 3 | -7 | 58 | 65
CSC1SCC2C(=O)N(C)C(C(C)C)C(=O)OCC(NC(=O)c3cnc4ccccc4n3)C(=O)NC(C)C(=O)N(C)C1C(=O)N(C)C(C(C)C)C(=O)OCC(NC(=O)c1cnc3ccccc3n1)C(=O)NC(C)C(=O)N2C (stereo unspecified) | 103* | -2 | · | 0 | · | · | 98* | 95*
O=C(Nc1nc2ccccc2[nH]1)c1cccs1 | -117 | 0 | -128 | 0 | -132 | -3 | · | ·
Cc1cc(S(=O)(=O)NCCCN2CCOCC2)ccc1Br | -6 | -2 | 5 | 0 | -2 | 4 | · | ·
C/C(=N\NC(=O)Cn1nc(C)c([N+](=O)[O-])c1C)c1ccco1 | -20 | 1 | 10 | 0 | -9 | 1 | · | ·
O=C(NC12CC3CC(CC(C3)C1)C2)c1ccc(-c2cccc(Cl)c2)o1 | -42 | 41 | -166 | 1 | -138 | 4 | · | ·
O=C(NC(=O)c1c(Cl)cccc1Cl)Nc1ccc(Oc2cccnc2)nc1 | 14 | 3 | -7 | 0 | -28 | -6 | · | ·
CCn1cc(C(=O)O)c(=O)c2cnc(N3CCN(C(=S)Nc4ccc(F)cc4)CC3)nc21 | · | · | 8 | · | 7 | 3 | · | ·
COc1ccc(CCNC(=O)C2CCN(S(=O)(=O)N3CCC(C)CC3)CC2)cc1OC | 15 | -2 | -3 | 0 | 9 | 0 | · | ·
CC(=O)c1cccc(NC(=S)NCCc2ccc(F)cc2)c1 | -27 | 9 | -4 | 0 | -7 | 4 | · | ·
